In brackets after ≈: the same amount, converted by molar mass.
Key:
Type in all cases: functional
Klebsiella pneumoniae [1] = experiment: Antimicrobial activity against Klebsiella pneumoniae isolate KpL expressing beta-lactamase OXA-48 by Etest method
Klebsiella pneumoniae [2] = experiment: Antimicrobial activity against Klebsiella pneumoniae isolate Kp11978 expressing beta-lactamase OXA-48, SHV-2a and TEM-1 by Etest method
Escherichia coli [3] = experiment: Antimicrobial activity against Escherichia coli isolate J53 harboring pA-1 containing beta-lactamase OXA-48 located within transposon Tn1999 by Etest method
In short: (§1)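 β-Lactam MICs read with Etest strips. Strains are E. coli J53 recipient and J53 transconjugants carrying OXA-48-positive plasmids recovered from clinical enterobacterial isolates.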

Klebsiella pneumoniae [4] = experiment: Antimicrobial activity against Klebsiella pneumoniae isolate KpB expressing OXA-48 and CTX-M-15 by Etest method
Escherichia coli [5] = experiment: Antimicrobial activity against Escherichia coli isolate J53 harboring pBb containing beta-lactamase OXA-48 located within transposon Tn1999.2 by Etest method; in short: as §1
Klebsiella pneumoniae [6] = experiment: Antimicrobial activity against Klebsiella pneumoniae isolate Kp3A expressing beta-lactamase OXA-48 by Etest method
In short: (§2)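 MICs of β-lactams read from Etest strips. The test organisms are carbapenem-resistant, OXA-48-positive clinical Enterobacteriaceae isolates recovered from Turkey, Lebanon, Egypt, France and Belgium.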

Escherichia coli [7] = experiment: Antimicrobial activity against Escherichia coli isolate J53 harboring p3A containing beta-lactamase OXA-48 located within transposon Tn1999 by Etest method; in short: as §1
Klebsiella pneumoniae [8] = experiment: Antimicrobial activity against Klebsiella pneumoniae isolate Kp4A expressing beta-lactamase OXA-48 and CTX-M-15 by Etest method
Klebsiella pneumoniae [9] = experiment: Antimicrobial activity against Klebsiella pneumoniae isolate Kp5A expressing beta-lactamase OXA-48 and SHV-5 by Etest method
Klebsiella pneumoniae [10] = experiment: Antimicrobial activity against Klebsiella pneumoniae isolate Kp6A expressing beta-lactamase OXA-48 and TEM-150 by Etest method
Escherichia coli [11] = experiment: Antimicrobial activity against Escherichia coli isolate J53 harboring p4A containing beta-lactamase OXA-48 located within transposon Tn1999 by Etest method; in short: as §1
Escherichia coli [12] = experiment: Antimicrobial activity against Escherichia coli isolate J53 harboring p5A containing beta-lactamase OXA-48 located within transposon Tn1999 by Etest method; in short: as §1
Escherichia coli [13] = experiment: Antimicrobial activity against Escherichia coli isolate J53 harboring p6A containing beta-lactamase OXA-48 located within transposon Tn1999 by Etest method; in short: as §1
Klebsiella pneumoniae [14] = experiment: Antimicrobial activity against Klebsiella pneumoniae isolate Kp7A expressing beta-lactamase OXA-48 by Etest method; in short: as §2
Escherichia coli [15] = experiment: Antimicrobial activity against Escherichia coli isolate J53 harboring p7A containing beta-lactamase OXA-48 located within transposon Tn1999 by Etest method; in short: as §1
Klebsiella pneumoniae [16] = experiment: Antimicrobial activity against Klebsiella pneumoniae isolate KpI-1 expressing beta-lactamase OXA-48 and CTX-M-15 by Etest method
Klebsiella pneumoniae [17] = experiment: Antimicrobial activity against Klebsiella pneumoniae isolate KpI-2 expressing beta-lactamase OXA-48 and CTX-M-15 by Etest method
Escherichia coli [18] = experiment: Antimicrobial activity against Escherichia coli isolate J53 harboring pI-1 containing beta-lactamase OXA-48 located within transposon Tn1999.2 by Etest method; in short: as §1
Escherichia coli [19] = experiment: Antimicrobial activity against Escherichia coli isolate J53 harboring pI-2 containing beta-lactamase OXA-48 located within transposon Tn1999.2 by Etest method; in short: as §1
Klebsiella pneumoniae [20] = experiment: Antimicrobial activity against Klebsiella pneumoniae isolate KpBIC expressing beta-lactamase OXA-48 by Etest method; in short: as §2
Escherichia coli [21] = experiment: Antimicrobial activity against Escherichia coli isolate TOP10 harboring pBIC containing beta-lactamase OXA-48 located within transposon Tn1999.2 by Etest method
In short: (§3)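 β-Lactam MICs read with Etest strips. Strains are E. coli TOP10 host and TOP10 transformants made with plasmid DNA extract when conjugation failed. Transformants were selected on LB agar with ticarcillin 50 μg/ml.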

Klebsiella pneumoniae [22] = experiment: Antimicrobial activity against Klebsiella pneumoniae isolate KpE expressing beta-lactamase OXA-48 and CTX-M-15 by Etest method
Escherichia coli [23] = experiment: Antimicrobial activity against Escherichia coli isolate J53 harboring pE containing beta-lactamase OXA-48 located within transposon Tn1999.2 by Etest method; in short: as §1
Klebsiella pneumoniae [24] = experiment: Antimicrobial activity against Klebsiella pneumoniae isolate KpBEL expressing beta-lactamase OXA-48 by Etest method; in short: as §2
Escherichia coli [25] = experiment: Antimicrobial activity against Escherichia coli isolate J53 harboring pBEL containing beta-lactamase OXA-48 located within transposon Tn1999.2 by Etest method; in short: as §1
Escherichia coli [26] = experiment: Antimicrobial activity against Escherichia coli isolate J53 harboring pL containing beta-lactamase OXA-48 located within transposon Tn1999.2 by Etest method; in short: as §1
Providencia rettgeri = experiment: Antimicrobial activity against Providencia rettgeri isolate expressing beta-lactamase OXA-48 and TEM-101 by Etest method
Enterobacter cloacae [27] = experiment: Antimicrobial activity against Enterobacter cloacae isolate 1 expressing beta-lactamase OXA-48 and SHV-5 by Etest method
Escherichia coli [28] = experiment: Antimicrobial activity against Escherichia coli isolate J53 harboring pEnc1 containing beta-lactamase OXA-48 located within transposon Tn1999 by Etest method; in short: as §1
Enterobacter cloacae [29] = experiment: Antimicrobial activity against Enterobacter cloacae isolate 2 expressing beta-lactamase OXA-48 and SHV-5 by Etest method
Escherichia coli [30] = experiment: Antimicrobial activity against Escherichia coli isolate J53 harboring pEnc2 containing beta-lactamase OXA-48 located within transposon Tn1999 by Etest method; in short: as §1
Citrobacter freundii = experiment: Antimicrobial activity against Citrobacter freundii isolate expressing beta-lactamase OXA-48 by Etest method
Escherichia coli [31] = experiment: Antimicrobial activity against Escherichia coli isolate J53 harboring pCF containing beta-lactamase OXA-48 located within transposon Tn1999 by Etest method; in short: as §1
Escherichia coli [32] = experiment: Antimicrobial activity against Escherichia coli isolate A expressing beta-lactamase OXA-48 and TEM-150 by Etest method
Escherichia coli [33] = experiment: Antimicrobial activity against Escherichia coli isolate J53 harboring pEcA containing beta-lactamase OXA-48 located within transposon Tn1999.2 by Etest method; in short: as §1
Escherichia coli [34] = experiment: Antimicrobial activity against Escherichia coli isolate TOP10 harboring pPR containing beta-lactamase and TEM-101 by Etest method; in short: as §3
Escherichia coli [35] = experiment: Antimicrobial activity against Escherichia coli isolate J53 by Etest method; in short: as §1
Escherichia coli [36] = experiment: Antimicrobial activity against Escherichia coli isolate TOP10 by Etest method; in short: as §3

Structure (SMILES)	MIC (Klebsiella pneumoniae [2])	MIC (Escherichia coli [3])	MIC (Klebsiella pneumoniae [4])	MIC (Escherichia coli [5])	MIC (Klebsiella pneumoniae [6])	MIC (Escherichia coli [7])	MIC (Klebsiella pneumoniae [8])	MIC (Klebsiella pneumoniae [9])	MIC (Klebsiella pneumoniae [10])	MIC (Escherichia coli [11])	MIC (Escherichia coli [12])	MIC (Escherichia coli [13])	MIC (Klebsiella pneumoniae [14])	MIC (Escherichia coli [15])	MIC (Escherichia coli [18])	MIC (Escherichia coli [19])	MIC (Klebsiella pneumoniae [20])	MIC (Escherichia coli [21])	MIC (Klebsiella pneumoniae [22])	MIC (Escherichia coli [23])	other results
C[C@@H](O)[C@H]1C(=O)N2C(C(=O)O)=C(SCCNC=N)C[C@H]12 [IMIPENEM ANHYDROUS]	64 µg/mL (≈ 214 µM)	2 µg/mL (≈ 6.68 µM)	16 µg/mL (≈ 53.4 µM)	0.5 µg/mL (≈ 1.67 µM)	> 32 µg/mL	0.75 µg/mL (≈ 2.51 µM)	> 32 µg/mL	> 32 µg/mL	> 32 µg/mL	0.38 µg/mL (≈ 1.27 µM)	0.38 µg/mL (≈ 1.27 µM)	0.38 µg/mL (≈ 1.27 µM)	> 32 µg/mL	0.75 µg/mL (≈ 2.51 µM)	0.5 µg/mL (≈ 1.67 µM)	0.5 µg/mL (≈ 1.67 µM)	0.5 µg/mL (≈ 1.67 µM)	0.5 µg/mL (≈ 1.67 µM)	2 µg/mL (≈ 6.68 µM)	2 µg/mL (≈ 6.68 µM)	MIC (Klebsiella pneumoniae [1]): > 16 µg/mL; MIC (Klebsiella pneumoniae [16]): 24 µg/mL (≈ 80.2 µM); MIC (Klebsiella pneumoniae [17]): 24 µg/mL (≈ 80.2 µM); MIC (Klebsiella pneumoniae [24]): 0.75 µg/mL (≈ 2.51 µM); MIC (Escherichia coli [25]): 0.75 µg/mL (≈ 2.51 µM); MIC (Escherichia coli [26]): 4 µg/mL (≈ 13.4 µM); MIC (Providencia rettgeri): > 32 µg/mL; MIC (Enterobacter cloacae [27]): 0.5 µg/mL (≈ 1.67 µM); MIC (Escherichia coli [28]): 0.5 µg/mL (≈ 1.67 µM); MIC (Enterobacter cloacae [29]): 0.75 µg/mL (≈ 2.51 µM); MIC (Escherichia coli [30]): 0.75 µg/mL (≈ 2.51 µM); MIC (Citrobacter freundii): > 32 µg/mL; MIC (Escherichia coli [31]): 0.75 µg/mL (≈ 2.51 µM); MIC (Escherichia coli [32]): 24 µg/mL (≈ 80.2 µM); MIC (Escherichia coli [33]): 0.75 µg/mL (≈ 2.51 µM)
C[C@@H](O)[C@H]1C(=O)N2C(C(=O)O)=C(S[C@@H]3CN[C@H](C(=O)N(C)C)C3)[C@H](C)[C@H]12 [MEROPENEM]	64 µg/mL (≈ 167 µM)	0.25 µg/mL (≈ 0.652 µM)	32 µg/mL (≈ 83.4 µM)	0.12 µg/mL (≈ 0.313 µM)	> 32 µg/mL	0.12 µg/mL (≈ 0.313 µM)	> 32 µg/mL	> 32 µg/mL	> 32 µg/mL	0.094 µg/mL (≈ 0.245 µM)	0.094 µg/mL (≈ 0.245 µM)	0.094 µg/mL (≈ 0.245 µM)	> 32 µg/mL	0.12 µg/mL (≈ 0.313 µM)	0.094 µg/mL (≈ 0.245 µM)	0.094 µg/mL (≈ 0.245 µM)	0.5 µg/mL (≈ 1.3 µM)	0.5 µg/mL (≈ 1.3 µM)	2 µg/mL (≈ 5.22 µM)	2 µg/mL (≈ 5.22 µM)	MIC (Klebsiella pneumoniae [24]): 0.5 µg/mL (≈ 1.3 µM); MIC (Escherichia coli [25]): 0.5 µg/mL (≈ 1.3 µM); MIC (Escherichia coli [26]): 0.19 µg/mL (≈ 0.495 µM); MIC (Providencia rettgeri): > 32 µg/mL; MIC (Escherichia coli [34]): 0.25 µg/mL (≈ 0.652 µM); MIC (Enterobacter cloacae [27]): 0.5 µg/mL (≈ 1.3 µM); MIC (Escherichia coli [28]): 0.094 µg/mL (≈ 0.245 µM); MIC (Enterobacter cloacae [29]): 0.75 µg/mL (≈ 1.96 µM); MIC (Escherichia coli [30]): 0.12 µg/mL (≈ 0.313 µM); MIC (Citrobacter freundii): > 32 µg/mL; MIC (Escherichia coli [31]): 0.12 µg/mL (≈ 0.313 µM); MIC (Escherichia coli [32]): 24 µg/mL (≈ 62.6 µM); MIC (Escherichia coli [33]): 0.19 µg/mL (≈ 0.495 µM); MIC (Escherichia coli [35]): 0.06 µg/mL (≈ 0.156 µM); MIC (Escherichia coli [36]): 0.06 µg/mL (≈ 0.156 µM)

Source: ChEMBL document CHEMBL1255404, “Spread of OXA-48-encoding plasmid in Turkey and beyond” (2010)
